# Entries after “also recorded” stand apart in the source; their conditions may differ.
# B1: DKN-01: a DKK-1 antibody targeting the Wnt signaling pathway (antibody, chains of the INN, looked up, V domains shown)
# VH: EVQLVESGGGLVQPGGSLRLSCAASGFTFSSYTMSWVRQAPGKGLEWVATISGGGFGTYYPDSVKGRFTISRDNAKNSLYLQMNSLRAEDTAVYYCARPGYNNYYFDIWGQGTTVTVSS
# VL: EIVLTQSPATLSLSPGERATLSCHASDSISNSLHWYQQKPGQAPRLLIYYARQSIQGIPARFSGSGSGTDFTLTISSLEPEDFAVYYCQQSESWPLHFGGGTKVEIK
# Assays:
# [1] = tested on: advanced, unresectable, or recurrent solid tumors; assay: Antitumor activity by investigators, RECIST v1.1, Study 103; assay type: in vivo, human
# How it was run: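 Investigators assessed tumors by CT/MRI every 8 weeks, at end of treatment and when clinically indicated, using the screening modality and settings, per RECIST v1.1. Endpoints were objective response (CR/PR), disease control (CR/PR/SD) and clinical benefit (CR, PR, or SD lasting ≥23 weeks). All patients receiving ≥1 dose of oral test compound (b.i.d., 28-day cycles) were analysed.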
# [2] = tested on: bone formation; details: rats; 7-day repeated-dose toxicity study; ref Data on file; cited from earlier work
# [3] = tested on: activating transcription factor 4 pathway; details: preclinical models of HCC; cited from earlier work
# [4] = tested on: Apc^Min/+ mice; details: cited from earlier work
# [5] = Plasma pharmacokinetics of E7386, noncompartmental analysis, Study 103; assay type: in vivo, human; details: 10-160 mg b.i.d.
# [6] = tested on: patients with advanced, unresectable, or recurrent solid tumors; assay: Bone assessments; assay type: in vivo, human
# How it was run: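 Both parts used DXA bone density at screening, C2D1 and every 12 weeks (±7 days) from C1D1. Fasting serum β-CTX was measured at screening, C2D1, C3D1, then every 8 weeks and at end of treatment. Dose-escalation added β-CTX at C1D15; expansion added DXA (C2D1 ±7 days) at end of treatment and when clinically indicated. Osteoporosis (T-score < −2.5) and untreated bone metastasis excluded patients.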
# [7] = tested on: ECC10 xenograft; details: human gastric cancer cell line (ECC10) xenograft model; cited from earlier work
# [8] = tested on: patients with advanced, unresectable, or recurrent solid tumors; assay: Safety assessments; assay type: in vivo, human
# How it was run: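 Safety covered all AEs of any grade, including DLTs and serious AEs, graded by NCI CTCAE v5.0. Hematology, chemistry and urinalysis were sampled before dosing at scheduled visits. Oral test compound was given b.i.d. in 28-day cycles (10-160 mg dose-escalation; 100 or 120 mg expansion). The analysis set was all patients receiving ≥1 dose.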
# [9] = tested on: patients with advanced, unresectable, or recurrent solid tumors; assay: Dose-limiting toxicity evaluation; assay type: in vivo, human
# How it was run: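 A 3 + 3 escalation started at 10 mg b.i.d. oral, given continuously in 28-day cycles; 10, 15 and 20 mg were predefined. Above 20 mg, steps were 100%, 40%-60% or 25%-39% depending on treatment-related grade 2 or ≥3 toxicity. DLTs were drug-related AEs in cycle 1 (28 days), graded by CTCAE v5.0. Patients dosed as planned in C1, or having a DLT, formed the analysis set.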
# [10] = tested on: desmoid tumors; details: patients with desmoid tumors; cited from earlier work
# [11] = tested on: advanced solid tumors; details: 0 of 25; cited from earlier work
# [12] = tested on: endometrial cancer; details: cited from earlier work
molecule,measurement,setting,value
C=CCN1CC(=O)N2[C@@H](Cc3ccc(O)cc3F)C(=O)N(Cc3cccc(N4CC(N5CCN(CC)CC5)C4)n3)C[C@@H]2N1C(=O)NCc1ccccc1 [E7386],Patients achieving partial response (PR),"[1]; dose-escalation part, SBC at 15 mg b.i.d. and desmoid tumor at 80 mg b.i.d.",two
same,Partial responses,[1]; expansion part,No PRs were observed
same,Treatment duration with durable SD,"[1]; expansion part, patient with CRC (APC/KRAS/TP53 mutations), 100 mg b.i.d., no tumor size reduction",~7 months
same,Treatment duration with durable SD,"[1]; expansion part, patient with HCC, 120 mg b.i.d., with tumor size reduction",~7 months
same,Antitumor activity in patients with CRC,[1]; irrespective of APC mutation status,did not indicate antitumor activity
same,Treatment period of responder (PR),"[1]; patient with desmoid tumor, 80 mg b.i.d. cohort, ongoing at data cut-off",> 3.5 years
same,Treatment duration with durable SD,"[1]; patient with solid pseudopapillary neoplasm of the pancreas, 30 mg b.i.d. cohort",> 2.5 years
same,Doses at which effects on bone formation were observed,[2],≥ 60 mg/kg
same,Effect on activating transcription factor 4 pathway,[3],up-regulate the activating transcription factor 4 pathway
same,Polyp formation in the intestine,[4],suppressed polyp formation
same,E7386 exposure versus dose,"[5]; single and repeat dose, large inter-subject variability",generally increased with dose
same,Time at which maximum plasma concentration was reached,[5]; after oral administration on C1D1,0.5 to 2.0 h
same,Geometric mean accumulation ratios for AUC,[5]; for each dose,1.12-3.81
same,Geometric mean accumulation ratios for Cmax,[5]; for each dose,0.65-3.97
same,Patients with T-score < −2.5 as per DXA scan during the study,"[6]; 1 of 55 patients, spine: −2.4 at screening to −2.6 on C2D1",1.8%
same,"Patients with asymptomatic, post-baseline elevations in β-CTX >1000 pg/ml",[6]; 7 of 55 patients,12.7%
same,Bone fractures,[6]; either part of the study,No bone fractures were reported; also recorded: no bone fracture was observed
same,Tumor growth,[7],inhibited tumor growth
same,Deaths due to TEAEs,[8]; both parts,No patients died due to TEAEs
same,Nausea (TEAE) frequency,[8]; dose-escalation part,83.3%
same,Patients with grade ≥3 TEAEs,[8]; dose-escalation part,15 patients
same,Patients with grade ≥3 anemia,[8]; dose-escalation part,four
same,Vomiting (TEAE) frequency,[8]; dose-escalation part,61.1%
same,TEAEs leading to dose interruption,"[8]; dose-escalation part, 13 patients",36.1%
same,Patients with TEAEs,"[8]; dose-escalation part, 35 of 36 patients",97.2%
same,TEAEs leading to dose reduction,"[8]; dose-escalation part, one patient (decreased appetite)",2.8%
same,TEAEs leading to study-drug discontinuation,"[8]; dose-escalation part, two patients, not considered related to treatment",5.6%
same,Nausea (TEAE) frequency,[8]; expansion part,84.2%
same,Patients with grade ≥3 TEAEs,[8]; expansion part,10 patients
same,Patients with grade ≥3 anemia,[8]; expansion part,two
same,Patients with grade ≥3 hyponatremia,[8]; expansion part,two
same,Patients with grade ≥3 nausea,[8]; expansion part,one
same,TEAEs leading to study-drug discontinuation,[8]; expansion part,No patient in the expansion part discontinued the study drug due to TEAEs
same,Vomiting (TEAE) frequency,[8]; expansion part,73.7%
same,TEAEs leading to dose interruption,"[8]; expansion part, 5 patients",26.3%
same,Patients with TEAEs,"[8]; expansion part, 18 of 19 patients",94.7%
same,TEAEs leading to dose reduction,"[8]; expansion part, four patients",21.1%
same,Patients with dose-limiting toxicities (grade 3 decreased appetite),"[9]; 160 mg b.i.d. cohort, cycle 1, dose-escalation",two
same,Dose-limiting toxicities,"[9]; 10-120 mg b.i.d. cohorts, dose-escalation",no DLTs were observed
same,Recommended dose of E7386 monotherapy,"[9]; oral, 28-day cycles",120 mg b.i.d.
C[C@@H]1C[C@H](C)CN(S(=O)(=O)c2ccc3c(c2)C(=NO)c2cc(S(=O)(=O)N4C[C@H](C)C[C@H](C)C4)ccc2C3=NO)C1 [tegavivint],Nausea incidence,[10],33%
Cc1c(-c2ccnc(C(F)(F)F)c2)ncn1CC(=O)Nc1ccc(-c2cnccn2)cn1 [RXC004],Objective response rate (ORR),[11],0%
B1,TEAE nausea incidence,[12],48.3%
same,TEAE vomiting incidence,[12],24.1%
same,Objective response rate (ORR),"[12]; endometrial cancer, 2 of 26",7.7%

# Source: article PMC12800764 (ESMO Open, 2025)
